# Screening results: PubChem BioAssay, Broad Institute
# Sampled rows, rich in hits. Any-hit rate of the full collection: about 3.5%.
# HIV Env fusion: inhibitors of HIV-1 Env-driven cell-cell fusion, primary screen, HeLa-JRFL effector, CEM21 target cells, luciferase; inhibition, % at 12.3 µM; actives 1.1% (n = 360,000);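 active = mean replicate inhibition score of at least 50 and every replicate individually at or above 50; inconclusive = only one of the two criteria met; inactive = mean below 50 and not all replicates reaching 50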
# rRNA inh HTS: reduced GFP signal of wild-type E. coli, primary screen, bacterial rRNA inhibitor project, GFP/RFP fluorescence, OD600, single point | E. coli WT GFP vs humanized-ribosome RFP mutants, 24 h; hits give low values; DMSO median 0, no signal -100 | GFP signal change (wild-type ribosome), % (test concentration not listed) | actives 1.6% (n = 350,000);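 active = significant combined selectivity score with lowered wild-type GFP, culture density cut under 30%, mutant RFP and density less affected; inactive = any of these conditions unmet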
# FN deposit inh: inhibitors of fibronectin matrix deposition, primary screen, AH1F cells, Alexa488-fibronectin fluorescence, plate reader | AH1F fibroblasts, overnight | AID 743247, 2014 | actives 0.086% (n = 350,000) | inhibition, % at 12.6 µM;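 active = mean inhibition across replicates of 30% or more, regardless of how many single replicates reach that level; inconclusive = mean under 30% yet at least half of replicates reach 30%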
#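 Test system: AH1F fibroblast monolayer depositing Alexa488-labelled fibronectin into matrix. Input: 10000 cells per well. Technique: fluorescence, ex 485 nm, em 525 nm. Buffer or medium: DMEM plus 2% serum, read in PBS. Timing: 1 h cell adhesion before compound, then overnight fibronectin incubation. Compound: single dose, pinned. Read-out basis: inhibition from reduced deposited-fibronectin fluorescence.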
# PGC1a acetyl inh: inhibitors of PGC1a acetylation signal, primary screen, cell-based, U2OS, AlphaScreen, inhibitor mode; AlphaScreen anti-acetyl-lysine; with virally co-expressed GCN5 acetyltransferase; inhibition, % at 15.6 µM; actives 0.17% (n = 350,000); AID 651687, 2012;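 active = every replicate shows inhibition of at least 40%; inconclusive = mean inhibition at least 40% but some replicate below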
# DENV2 CPE: inhibitors of DENV2 cytopathic effect, primary screen, cell-based, plate reader, single concentration. DENV2-infected cells, cytopathic effect rescue. CPE inhibition, % at 9.99 µM. actives 1.7% (n = 350,000); in the data active = CPE inhibition above about 20%, passing the limit was not always enough; inconclusive = no clear call, values can overlap the other calls; tested in BHK-21 cells
# PglD DTNB: C. jejuni PglD acetyltransferase inhibitors, primary screen, biochemical, DTNB colorimetric, single point; UDP-N-acetylbacillosamine N-acetyltransferase PglD (Campylobacter jejuni); purified PglD enzyme, DTNB colorimetric CoA detection; inhibition, % at 12.5 µM; actives 0.098% (n = 360,000); AID 602405, 2012; in the data active = inhibition above about 16%, passing the limit was not always enough; inconclusive = no clear call, values can overlap the other calls
# PglD confirm: PglD acetyltransferase inhibitors, confirmation, biochemical, DTNB absorbance, single point, cherry-picked samples | shares compounds with PglD DTNB | Purified C. jejuni PglD, DTNB absorbance 412 nm | inhibition, % at 20 µM | 320 tested, under 10 active | AID 743156, 2013;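 active = mean inhibition across replicates of at least 20% with every single replicate also at 20% or more; inconclusive = mean inhibition at least 20% but some replicate falls below 20%; inactive = mean inhibition under 20% and not all replicates reach it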;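 also: initial rate of CoA release by acetyl transfer from AcCoA to the UDP-4-amino sugar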
# A number is an active result; - = inactive; ? = inconclusive; . = no result shown.
SMILES,HIV Env fusion,rRNA inh HTS,FN deposit inh,PGC1a acetyl inh,DENV2 CPE,PglD DTNB,PglD confirm
COc1ccc(/C=C(/NC(=O)c2ccccc2)C(=O)N2CCCC2)cc1,-,-,-,.,-,58,-
CC(=O)N(C)C[C@@H]1Oc2ncc(-c3ccccc3F)cc2C(=O)N([C@@H](C)CO)C[C@@H]1C,-,-,-,-,-,-,.
CCOc1ccccc1NC(=S)N1CCC(c2nc3ccccc3o2)CC1,-,-,-,-,.,21,-
C[C@H](CO)N1C[C@H](C)[C@H](CN(C)S(=O)(=O)c2ccccc2)Oc2c(NC(=O)NC3CCCCC3)cccc2C1=O,.,-,.,-,-,-,.
CC(C)(C)C(=O)C1=C(O)C(=O)N(Cc2ccccc2)C1c1ccccc1F (centres undefined),-,-,-,-,?,73,-
N=C1/C(=C\c2ccc(-c3cc(Cl)cc(Cl)c3)o2)C(=O)N=C2SC=C(c3ccccc3)N12,-,.,-,-,.,-,.
CCNC(=O)CC1C(=O)N(c2ccccc2)C(=O)N1Cc1ccc(OC)cc1 (centres undefined),-,.,-,-,.,33,-
Cc1ccccc1OCC(=O)N/N=C/c1cc2ccccc2nc1Cl,-,.,-,-,.,26,-
C[C@@H]1CN([C@H](C)CO)C(=O)c2cc(NC(=O)Nc3ccc4c(c3)OCO4)ccc2O[C@@H]1CN(C)CC1CCCCC1,-,-,.,.,-,-,.
CCC(=O)Nc1ccc2c(c1)OC[C@H](C)N(C(=O)Cc1cccnc1)C[C@H](C)[C@H](OC)CN(C)C2=O,.,-,-,-,-,-,.
C/C(=N\N=C(/N)SC1CC(=O)N(c2ccc(Cl)cc2)C1=O)c1cccs1 (centres undefined),-,.,-,-,.,-,.
O=C(c1cccnc1)N1C[C@@H]2[C@H](c3ccccc31)[C@H](CO)N2C(=O)C1CCCCC1,.,-,-,-,-,-,.
COc1cc(CC(=O)NCc2ccco2)cc(OC)c1OC,-,.,-,-,.,22,-
c1cncc(-c2ccc(C3[C@H]4CNC[C@@H]3N4Cc3ccc4c(c3)OCO4)cc2)c1 (some centres undefined),.,-,-,-,-,.,.
CO[C@H]1CN(C)C(=O)c2cc(NC(=O)c3ccno3)ccc2OC[C@H](C)N(S(C)(=O)=O)C[C@@H]1C,-,-,-,-,-,-,.
O=C1[C@H]2[C@@H](c3ccc(Cl)cc3)N3C(=O)N(c4cccc(F)c4)C(=O)[C@@]3(Cc3ccc(Cl)cc3)[C@H]2C(=O)N1C1CCCCC1,.,.,.,-,.,-,.
C[C@H]1CN([C@@H](C)CO)C(=O)c2cc(C3=CCCCC3)cnc2O[C@@H]1CN(C)CC1CCOCC1,-,-,.,-,-,-,.
COc1ccc2c(c1)-c1c(ssc1=S)C(C)(C)N2C(=O)CSC1=NCCS1,-,.,-,-,.,-,.
COCc1nc2ccccc2n1CCOc1ccccc1OC,-,.,-,-,.,24,-
O=C(C[C@@H]1C=C[C@H](NC(=O)c2ccc(F)cc2)[C@H](CO)O1)NCc1ccncn1,-,-,-,-,-,-,.
O=C([C@H]1[C@H](CO)[C@H]2Cn3c(cccc3=O)[C@@H]1N2CCC(F)(F)F)N1CCCCC1,.,-,.,-,-,-,.
Cc1ccc(C(=O)COC(=O)CCCC(=O)Nc2cc(C(F)(F)F)ccc2Cl)cc1C,-,.,-,-,.,24,-
Cc1cc(C)c2c(NC(N)=S)n[nH]c2n1,-,-,.,-,-,26,-
C[C@H]1CN([C@@H](C)CO)C(=O)c2cc(NS(=O)(=O)c3ccc(F)cc3)ccc2O[C@@H]1CN(C)CC1CCCCC1,-,-,.,.,-,-,.
CCOc1ccc(N(C)S(=O)(=O)c2cc(-c3cc(C)no3)ccc2CC)cc1,-,-,-,-,-,-,.
SMILES,HIV Env fusion,rRNA inh HTS,FN deposit inh,PGC1a acetyl inh,DENV2 CPE,PglD DTNB,PglD confirm
Cc1c(C(=O)O)oc2c3c(ccc12)OCCO3,.,.,.,-,.,24,-
c1cncc(CNc2nc(-c3cccnc3)nc3ccccc23)c1,-,-,-,-,-,24,-
COc1ccc(NC(=O)N2CCCc3cc(C)ccc32)c(OC)c1,-,-,-,.,?,30,-
O=C(NCCN1CCCCC1)Nc1ccc(F)cc1F,-,-,-,-,-,24,-
CC(C(=O)N1CCCc2c1c(=O)oc1ccc(O)cc21)N1CCc2ccccc2C1 (centres undefined),.,.,.,-,.,23,-
CC(=O)c1cccc(NC(=O)NCc2cccnc2)c1,.,-,.,-,-,22,-
CC(C)NC(=O)N(C)C[C@@H]1Oc2ccc(NC(=O)Cc3cn(C)c4ccccc34)cc2C(=O)N([C@@H](C)CO)C[C@@H]1C,.,-,.,-,-,-,.
COc1ccc(CNCc2cccc(Cl)c2)cc1,-,-,-,-,-,30,-
C[C@@H]1CCCCO[C@@H](CN(C)CC2CC2)[C@H](C)CN([C@@H](C)CO)C(=O)c2cc(NC(=O)Nc3cccc4ccccc34)ccc2O1,-,-,.,-,-,-,.
CC(=O)c1ccc(S(=O)(=O)N2Cc3ccccc3CC2C(=O)O)cc1 (centres undefined),-,-,-,-,-,25,-
Cc1noc(C)c1S(=O)(=O)N(C)C[C@H]1Oc2ccc(NS(=O)(=O)c3cn(C)cn3)cc2CC(=O)N([C@@H](C)CO)C[C@H]1C,-,-,-,-,-,-,.
COc1ccc(S(=O)(=O)N(C)C[C@@H]2Oc3c(NC(=O)NC4CCCCC4)cccc3C(=O)N([C@H](C)CO)C[C@@H]2C)cc1,.,-,-,-,-,-,.
OC[C@@H]1Nc2ccc(C#Cc3ccccc3)cc2[C@H]2[C@@H]1CCN2Cc1nccs1,.,-,-,-,.,-,.
CNC[C@@H]1Oc2ccc(NC(=O)c3ccncc3)cc2C(=O)N([C@H](C)CO)C[C@@H]1C,-,-,-,-,-,-,.
O=C(Cc1cccnc1)N1CC(=O)N2[C@H](C1)[C@H](c1ccc(/C=C/c3ccccc3)cc1)[C@@H]2CO,.,-,-,-,-,.,.
O=S(=O)(c1cccs1)N1CCN(Cc2nc3ccccc3s2)CC1,-,.,-,-,.,24,-
CC=Cc1ccc2n(c1=O)C[C@H]1[C@H](CO)[C@@H](C(=O)NCCc3ccncc3)N[C@@H]21 (mixture of isomers),.,-,.,-,-,-,.
O=C(O)CC/C(=N\NC(=O)CNC(=O)/C=C/c1ccccc1)c1ccccc1,-,-,-,-,?,26,-
CCC(=O)C1=C(O)C(c2cccc(Oc3ccccc3)c2)CCC1=O (centres undefined),-,-,-,-,-,28,-
O=C(NCC1CCCO1)[C@@H]1CSC2c3ccccc3C(=O)N21 (some centres undefined),.,.,.,-,.,22,-
O=C(COC(=O)CCc1nc2ccccc2n1-c1ccccc1)Nc1cccc(Cl)c1,.,.,.,-,.,29,-
Cc1cc(NC(=O)C2CCN(S(=O)(=O)c3cnc[nH]3)CC2)ccc1Br,-,.,-,-,.,28,-
Cn1cnnc1SCC(C)(C)NS(=O)(=O)c1ccc(Cl)cc1,-,-,-,-,-,29,?
